# Compounds with a hit are over-represented: about 4.3% of the library has one in this group of screens.
# TAAR1 agonist: human TAAR1 agonists, primary screen, Fluo-8 calcium fluorescence, CHO RD-HGA16 cells; Trace amine-associated receptor 1 (Homo sapiens), Q96RJ0; vehicle wells 0%, saturating PEA agonist 100%; activation, % at 3 µM; 360,000 tested, 0.99% active; AID 624467, 2012;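 active = activation above the mean activation of all test compounds in the run plus 3 SD, cut at about 38% in these data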
# Target sequence (Q96RJ0 whole entry, looked up): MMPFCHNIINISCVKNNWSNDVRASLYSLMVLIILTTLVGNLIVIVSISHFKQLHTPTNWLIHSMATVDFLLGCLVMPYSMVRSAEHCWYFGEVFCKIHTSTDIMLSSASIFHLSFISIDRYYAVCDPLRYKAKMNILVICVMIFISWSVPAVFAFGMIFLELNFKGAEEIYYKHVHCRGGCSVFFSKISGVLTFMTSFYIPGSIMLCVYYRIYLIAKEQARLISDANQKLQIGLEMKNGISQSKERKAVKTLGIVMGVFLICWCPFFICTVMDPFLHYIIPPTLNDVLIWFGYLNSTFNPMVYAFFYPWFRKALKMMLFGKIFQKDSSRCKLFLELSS
#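 Assay system – CHO-derived RD-HGA16 cells with stable Gα16 and human TAAR1 · Compound dosing – one-point dosing at 3 µM (nominal) · Incubation – 17-24 h seeding, 75 min 37 °C dye, 30 min RT · Measured by – kinetic Fluo-8 calcium fluorescence · Control set – DMSO vehicle as 0%, PEA at EC100 as 100% · Repeats – single well for each compound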
# MC4R antagonist: MC4R antagonists of cAMP signaling, primary screen, cell-based, TR-FRET, antagonist arm of biased-ligand search | AID 540295, 2011 | Melanocortin receptor 4 (Homo sapiens), P32245 | MC4R-expressing cells, MTII-stimulated cAMP, LANCE TR-FRET | 360,000 tested, 0.48% active | inhibition, % at 6.5 µM;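 active = inhibition above its plate's cutoff, the mean of tested wells on that plate plus 3 SD, cut at about 29% in these data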
# Target sequence (P32245 whole entry, looked up): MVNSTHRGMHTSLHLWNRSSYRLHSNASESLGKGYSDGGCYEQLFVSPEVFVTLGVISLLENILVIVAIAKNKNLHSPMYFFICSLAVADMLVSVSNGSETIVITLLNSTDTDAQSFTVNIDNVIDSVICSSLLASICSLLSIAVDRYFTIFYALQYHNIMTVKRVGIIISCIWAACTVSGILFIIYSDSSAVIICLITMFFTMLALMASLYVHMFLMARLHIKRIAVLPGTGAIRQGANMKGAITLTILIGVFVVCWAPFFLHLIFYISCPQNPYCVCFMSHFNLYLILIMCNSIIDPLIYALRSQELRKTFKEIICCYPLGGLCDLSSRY
#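 Assay system: U2OS cells stably expressing human melanocortin 4 receptor (MC4R) / Dosing: 6.5 µM / Timing: compound 30 min, challenge 1 h, detection 1 h / Measured by: Eu-cAMP/anti-cAMP TR-FRET, emission 671 nm / Replicates: singlicate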
# Beta2AR agonist: beta2AR agonists driving receptor internalization, primary screen, cell-based, FAP fluorogen, flow cytometry | Beta-2 adrenergic receptor (Homo sapiens), P07550 | response, % (no concentration beside the values) | Am2.2-beta2AR cells | 340,000 tested, 0.43% active;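 active = response above a set limit, near 3 SD of response in nonfluorescent compounds, cut at about 42% in these data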
# TAAR1 antag: human TAAR1 antagonists, primary screen, Fluo-8 calcium fluorescence, CHO RD-HGA16 cells; Trace amine-associated receptor 1 (Homo sapiens), Q96RJ0; antagonist; inhibition, % at 3 µM; 360,000 tested, 1.5% active; AID 624466, 2012;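 active = inhibition above a per-plate cutoff, the mean inhibition of test compounds on that plate plus 3 SD, cut at about 49% in these data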
#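 Assay system: CHO-derived RD-HGA16 cells stably expressing human TAAR1 plus Gα16. Timing: 140 s kinetic read after compound, 140 s after agonist. Technique: kinetic Fluo-8 calcium fluorescence measurement. Measure: % inhibition of agonist calcium response.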
# MC4R barr agon: MC4R agonists recruiting beta-arrestin, primary screen, cell-based, luminescence, agonist arm of biased-ligand search; Melanocortin receptor 4 (Homo sapiens), P32245; U2OS MC4R beta-arrestin complementation; percent of melanotan II response, DMSO zero; activation, % at 8.9 µM; 360,000 tested, 0.98% active;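 active = activation above a per-plate cutoff, the mean activation of sample wells on that plate plus 3 SD, cut at about 8% in these data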
# m5-HT2A agonist: mouse Htr2a agonists via beta-arrestin recruitment, primary screen, cell-based, luminescence | 5-hydroxytryptamine receptor 2A (Mus musculus), P35363 | CHO-K1 mHTR2A beta-arrestin complementation; percent of 30 µM serotonin response | activation, % at 7.6 µM | 360,000 tested, 0.66% active;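 active = activation above a run cutoff, the mean activation of all tested compounds plus 3 SD, cut at about 14% in these data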
# cAMP nonselect: nonselective cAMP signaling inhibitors, parental cells, counter-screen for MC4R biased antagonist project, cell-based, TR-FRET, U2OS, forskolin, triplicate. shares compounds with MC4R antagonist. LANCE TR-FRET. inhibition, % at 6.5 µM. 1,600 tested, 26% active. AID 602193, 2012;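 active = mean inhibition over triplicates above the low-control well mean plus 3 SD, set per campaign, cut at about 13% in these data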;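 note: signal is single emission at 671 nm which falls as cellular cAMP rises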
# MC4R cAMP antag: MC4R cAMP antagonists, retest, confirmation, cell-based, TR-FRET; shares compounds with MC4R antagonist; MC4R-expressing cells, MTII-stimulated cAMP; inhibition, % at 6.5 µM; 1,600 tested, 27% active; in the data active = inhibition above about 29%
# A number is an active result; 0 = inactive; - = no result shown.
SMILES,TAAR1 agonist,MC4R antagonist,Beta2AR agonist,TAAR1 antag,MC4R barr agon,m5-HT2A agonist,cAMP nonselect,MC4R cAMP antag
CCN(CC)C(=O)c1ncn2c1C(=O)NC[C@@H]2C,0,-,-,0,-,-,-,-
COC(=O)C1=C(C(=O)OC)SC2(S1)C(C(=O)OC)=C(C(=O)OC)SC1=C2c2cc(C)cc(C)c2NC1(C)C,0,53,0,0,0,0,15,40
C[C@H]1CN(S(=O)(=O)C(C)(C)C)[C@H](CCO)/C1=C\CCO,0,-,-,0,-,-,-,-
COc1ccccc1-c1c(C)oc2cc(OCC(=O)OCc3ccccc3)ccc2c1=O,0,37,0,0,0,0,14,38
COc1ccc(C2NC(C(=O)O)Cc3c2[nH]c2ccccc32)cc1CN1CCN(c2ccc(F)cc2)CC1 (centres undefined),0,30.2,0,0,0,0,0,0
O=C(Nc1nnc(Cc2c[nH]c3ccccc23)s1)c1ccc(Cl)cc1Cl,0,0,0,0,0,0,-,-
COc1cccc(S(=O)(=O)N(C)C[C@H]2OCc3cnnn3CCCC(=O)N([C@@H](C)CO)C[C@H]2C)c1,0,0,-,0,0,0,-,-
Cc1c(C(=O)NCCSCc2ccccc2)cccc1[N+](=O)[O-],0,35.1,0,0,0,0,0,0
COC(=O)COc1ccc(S(=O)(=O)N2CCN(c3ccccc3)CC2)cc1,0,50,0,0,0,0,14,0
COc1cc(/C=N/NC(=O)C2COc3ccccc3O2)ccc1O (centres undefined),0,0,0,0,0,0,-,-
CC(C)C[C@@H](CN(C)N=O)N(C[C@H](Cc1ccccc1)N(CCc1ccccc1)N=O)N=O,0,0,0,0,0,0,-,-
COc1ccc(C(=O)N2CCN(Cc3ccccc3[N+](=O)[O-])CC2)cc1,0,0,0,0,0,0,-,-
COc1ccc(CNC(=O)CSc2nnc(NC(=O)C3CC3)s2)cc1,0,29.2,0,0,0,0,0,0
CC1(c2nnc(-c3ccc(F)cc3)o2)CC(c2c(Cl)cccc2Cl)=NO1 (centres undefined),0,0,0,0,0,0,-,-
O=C1C=C(c2ccc(-c3ccccc3)cc2)C[C@@H](c2ccc(F)cc2)C1,0,0,0,0,0,0,-,-
CCOc1cc(-c2ccccc2)nc2c1CN(S(=O)(=O)c1ccc(C)cc1)C(c1cccc(Cl)c1)C2 (centres undefined),0,-,-,0,-,0,-,-
CC1C/C(=C/c2ccncc2)C(=O)/C(=C/c2ccncc2)C1 (centres undefined),0,31.0,0,0,0,0,28.7,30.2
CCOc1cc(/C=C2\N=C(C)OC2=O)cc(Cl)c1OCC(=O)OC,0,0,0,0,0,0,-,-
CCOC(=O)c1sc(NC(=O)CCN2CCN(CC)CC2)c(C(=O)OCC)c1C,0,42.3,0,0,0,0,0,0
CCN1CCN(C(=O)c2cc(S(=O)(=O)Nc3ccc(S(C)(=O)=O)cc3)ccc2Cl)CC1,0,30,0,0,0,0,0,0
O=C(NNc1c2ccccc2nc2ccccc12)c1ccc(Cl)cc1,0,33.0,0,0,0,0,0,0
Cc1ccc(NC(=O)CSc2nnc(CNC(=O)c3cccs3)o2)cc1,0,30.8,0,0,0,0,0,0
C=C1C(=O)C23CCC4C(C)(C(=O)OC)CCCC4(C)C2CCC1(O)C3 (centres undefined),0,40,96,0,0,0,22,38
Cc1ccc(C2CC(=O)NC(SCc3ccccc3)=C2C#N)cc1 (centres undefined),0,0,0,0,0,0,-,-
CCOC(=O)C1CCCN(C(=O)c2cccc([N+](=O)[O-])c2C)C1 (centres undefined),0,32.1,0,0,0,0,0,0
SMILES,TAAR1 agonist,MC4R antagonist,Beta2AR agonist,TAAR1 antag,MC4R barr agon,m5-HT2A agonist,cAMP nonselect,MC4R cAMP antag
CC1CC(C)CN(S(=O)(=O)c2ccc(NC(=O)CN3C(=O)NC(C)(c4ccccc4)C3=O)cc2)C1 (centres undefined),0,0,0,0,0,0,-,-
COc1cccc(N2CCN(c3ncnc4c3[nH]c3ccc(F)cc34)CC2C)c1 (centres undefined),0,40,0,93,22,32,26,51
Cc1ccc(C(=O)N(CC(=O)NC2CCCC2)c2ccccc2F)s1,0,0,-,0,0,0,-,-
CC1(C)C(=O)Nc2ccccc2N1C(=O)COC(=O)c1cc(S(=O)(=O)N2CCOCC2)ccc1F,0,35.9,0,0,0,0,17.0,45.8
CC(NC(=O)Cn1ncc(Cl)c(Cl)c1=O)C12CC3CC(CC(C3)C1)C2 (centres undefined),-,81.1,112.3,-,0,0,32.4,46.5
COC(=O)[C@]12C[C@H](CC(=O)N3CCSCC3)C(=O)N(Cc3ccccc3)C1=C[C@H](C(C)C)O[C@@H]2C1CC1,0,-,-,0,-,-,-,-
Cc1[nH]c(=O)[nH]c(=O)c1S(=O)(=O)Nc1cccc([N+](=O)[O-])c1C,0,30,0,0,0,0,0,0
COc1ccc(C(=O)OCc2c(-c3ccccc3)ncc3ccccc23)cc1,0,0,0,0,0,0,-,-
O=C(O)c1cnn(-c2nc(-c3ccc(Cl)cc3)cs2)c1C(F)(F)F,0,31,0,0,0,0,0,0
COC(=O)c1ccccc1NC(=O)CNC(=O)c1ccc(OC)c(OC)c1,0,31,0,0,0,0,0,0
CC(C)CCCN1C(Nc2ccccc2)=NC[C@@H]1CC(C)C,0,0,0,0,0,0,-,-
FC(F)(F)c1cc(Cl)c2nc(-c3ccccc3)c(Cc3cccc(Cl)c3)n2c1,0,-,-,0,-,0,-,-
COc1ccc(CNCc2cc(Cl)ccc2O)cc1,0,0,0,0,0,0,-,-
Cc1ccc(S(=O)(=O)N2CC(O)C2)cc1,0,0,0,0,0,0,-,-
COc1ccc(S(=O)(=O)N(C)C)cc1NC(=O)CCCSc1ccccc1,0,0,0,0,0,0,-,-
CCOC(=O)c1c(NC(=O)C[n+]2ccc(N(C)C)cc2)sc(C)c1C,0,30,0,0,0,0,0,0

# High-throughput results from PubChem.
